Screens as filed in PubChem.
SR-BI HDL uptake = mouse SR-BI HDL lipid transfer inhibition | inhibition, % at 12.5 µM | 0.96% of 320,000 active | ldlA[mSR-BI] CHO cells, DiI-HDL uptake fluorescence, 3 h | AID 488896;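 active = mean replicate inhibition of at least 70% and a set share of replicates each scoring 70 or more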;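 also: 0% = median of neutral control wells and 100% = median of positive control wells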
Target sequence (Q61009 whole entry, looked up): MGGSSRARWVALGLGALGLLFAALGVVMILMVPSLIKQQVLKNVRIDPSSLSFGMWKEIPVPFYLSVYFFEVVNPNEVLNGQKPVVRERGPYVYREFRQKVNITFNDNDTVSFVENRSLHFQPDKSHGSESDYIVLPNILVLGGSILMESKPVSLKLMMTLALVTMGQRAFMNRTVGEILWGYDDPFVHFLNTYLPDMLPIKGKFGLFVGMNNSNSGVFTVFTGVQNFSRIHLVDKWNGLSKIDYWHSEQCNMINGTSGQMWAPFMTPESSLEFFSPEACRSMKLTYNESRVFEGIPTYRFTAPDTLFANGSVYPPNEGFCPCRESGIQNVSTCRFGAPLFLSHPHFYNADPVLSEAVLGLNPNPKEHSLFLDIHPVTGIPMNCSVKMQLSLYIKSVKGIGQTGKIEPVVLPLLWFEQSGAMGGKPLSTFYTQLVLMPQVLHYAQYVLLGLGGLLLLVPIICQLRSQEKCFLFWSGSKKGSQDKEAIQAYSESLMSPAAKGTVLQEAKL
Vif imaging = blocks HIV Vif function | HEK293T cells, Vif self-association by quenched fluorescence, imaging, 24 h | inhibition, % at 7.49 µM | 0.35% of 340,000 active; in the data active = inhibition above about 50%, passing the limit was not always enough
H9c2 TAG inh = reduces triacylglycerol accumulation in H9c2 cells; inhibition, % at 12.5 µM; 0.66% of 230,000 active; Nile Red lipid (TAG) fluorescence; cells loaded with 200 µM oleic acid;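 active = pattern-corrected inhibition of lipid staining of at least 50% with the nuclear-stain viability signal not falling by more than 50%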;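 also: 0% = DMSO wells and 100% = triacsin C control wells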
A1 inh = inhibitors of the anti-apoptotic protein A1, read as caspase activation; MEF A1-2A-BIM cells, Caspase-Glo 3/7 luminescence, 3 h; percent of clofoctol response, vehicle zero; caspase activation, % (test concentration not listed); 0.066% of 330,000 active; AID 2462;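 active = over half of replicate activation scores above 10%, or exactly half above 10 with the replicate mean above 10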
SR-BI DiI-HDL act = activators of SR-BI mediated HDL lipid uptake. CHO ldlA[mSR-BI] cells, DiI-HDL uptake fluorescence, 3 h; 100 = double the neutral-control signal. activation, % at 12.5 µM. 0.096% of 320,000 active. AID 504775;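 active = mean replicate activation of at least 60% and every replicate at or above 60%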;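 also: 0% = median plate neutral-control signal and 100% = twice that signal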
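Test system: SR-BI-overexpressing, LDLR-lacking CHO cells. Measured by: DiI fluorescence, bottom read. Medium: Ham's F12 with 0.5% BSA, HEPES 25 mM, pH 7.4. Timing: 3 h uptake period with compound, 37 °C.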
The depositor's hits bear a star. Most compounds without a hit are left out; they make up all but 1.6% or so of the library.

How did Cc1cccc(NP(=O)(Oc2ccccc2)Oc2ccccc2)c1C do in these assays?
SR-BI HDL uptake: 76*; Vif imaging: 1; A1 inh: 1; SR-BI DiI-HDL act: -76

Results for COC(=O)C1CN(C#N)N(c2ccc(Cl)cc2)C12c1ccccc1-c1ccccc12 (stereo unspecified) ?
SR-BI HDL uptake: 127*; Vif imaging: -1; H9c2 TAG inh: 134; A1 inh: 0; SR-BI DiI-HDL act: -127

What do the screens show for `CNc1cc(Cl)c2nonc2c1[N+](=O)[O-]`?
SR-BI HDL uptake: -9; Vif imaging: -5; H9c2 TAG inh: 79*; SR-BI DiI-HDL act: 9

Results for N#Cc1cn(C2OC(CO)C(O)C2O)c2ncnc(N)c12 (stereo unspecified) ?
SR-BI HDL uptake: -185; Vif imaging: -2; H9c2 TAG inh: 90*; SR-BI DiI-HDL act: inconclusive

How did C/C(=N\N1CCCCCC1)c1c(O)n(-c2ccc(Cl)cc2)c(=O)[nH]c1=O do in these assays?
SR-BI HDL uptake: 21; Vif imaging: 8; H9c2 TAG inh: 16; A1 inh: 1; SR-BI DiI-HDL act: -21

Results for COC(=O)c1cn(Cc2ccc(F)cc2)c2ccccc12 ?
Vif imaging: 4; H9c2 TAG inh: -9

Results for C=Cc1cc(OC)c2c(c1)c(=O)oc1c2cc(OC)c2c(O)ccc(C3OC(C)C(O)C(C)(O)C3O)c21 (stereo unspecified) ?
SR-BI HDL uptake: 15; Vif imaging: -4; H9c2 TAG inh: 50; SR-BI DiI-HDL act: -15

Results for CCN(CC)c1ccc(N=Cc2c(O)n(-c3cc(OC)ccc3OC)c(=O)[nH]c2=O)cc1 ?
SR-BI HDL uptake: 91*; Vif imaging: -14; A1 inh: 1; SR-BI DiI-HDL act: -91

Results for COC(=O)C1=C(C)NC(=S)NC1c1ccc(N(CCCl)CCCl)cc1Cl (stereo unspecified) ?
SR-BI HDL uptake: 85*; Vif imaging: 2; H9c2 TAG inh: 19; SR-BI DiI-HDL act: -85

How did COc1ccccc1NP1(=O)OCC(C)([N+](=O)[O-])CO1 (stereo unspecified) do in these assays?
SR-BI HDL uptake: -6; Vif imaging: 31; H9c2 TAG inh: -16; SR-BI DiI-HDL act: 6

Results for CC(=O)c1cccc(NC(=O)N2C[C@H]3C[C@@H](C2)c2cccc(=O)n2C3)c1 ?
SR-BI HDL uptake: -27; Vif imaging: 6; A1 inh: 0; SR-BI DiI-HDL act: 27

How did C=C1C(=O)OC2CC(C)C3C=CC(=O)C3(C)C(O)C12 (stereo unspecified) do in these assays?
SR-BI HDL uptake: -2; Vif imaging: -5; H9c2 TAG inh: 72; SR-BI DiI-HDL act: 2

How did COc1ccc2c(c1)C13CCN4CC5=CCOC6CC(=O)N2C1C6C5CC43 (stereo unspecified) do in these assays?
Vif imaging: 1

How did O=C(N/N=C/c1c(O)n(Cc2ccc(F)cc2)c(=O)[nH]c1=O)c1ccccc1 do in these assays?
SR-BI HDL uptake: 75*; Vif imaging: 8; H9c2 TAG inh: 15; A1 inh: 0; SR-BI DiI-HDL act: -75

How did CC[C@@H](C(N)=O)N1CCCC1=O do in these assays?
A1 inh: 0

What do the screens show for `O=C(Cc1ccccc1)Oc1cccc(-n2cnnn2)c1`?
SR-BI HDL uptake: -20; Vif imaging: 7; H9c2 TAG inh: -7; A1 inh: 0; SR-BI DiI-HDL act: 20

How did O=[N+]([O-])c1ccc(N2CCNCC2)c(Cl)c1 do in these assays?
SR-BI HDL uptake: 78*; Vif imaging: 0; H9c2 TAG inh: 1; A1 inh: 0; SR-BI DiI-HDL act: -78

Results for N#Cc1c(Br)n(C2OC(CO)C(O)C2O)c2ncnc(N)c12 (stereo unspecified) ?
SR-BI HDL uptake: 13; Vif imaging: -2; H9c2 TAG inh: 52*; SR-BI DiI-HDL act: -13

Results for O=C(N/N=C/c1c(O)n(C2CC2)c(=S)[nH]c1=O)c1ccccc1O ?
SR-BI HDL uptake: 92*; Vif imaging: 1; A1 inh: -8; SR-BI DiI-HDL act: -92

How did CN1Cc2cnnn2-c2ccccc2C1c1ccccc1 (stereo unspecified) do in these assays?
SR-BI HDL uptake: 14; H9c2 TAG inh: -2; SR-BI DiI-HDL act: -14

Results for CCN(CC)c1ccc(N=Cc2c(O)n(CCc3ccc(OC)c(OC)c3)c(=O)[nH]c2=O)cc1 ?
SR-BI HDL uptake: 49; Vif imaging: -4; A1 inh: 0; SR-BI DiI-HDL act: -49

How did C/C(=N\N1CCCCCC1)c1c(O)n(-c2ccc(C)cc2)c(=O)[nH]c1=O do in these assays?
SR-BI HDL uptake: -21; Vif imaging: 68*; H9c2 TAG inh: 4; A1 inh: 0; SR-BI DiI-HDL act: 21

What do the screens show for `CCN1CCN(C(=O)COc2ccc3oc4c(c3c2)CCCC4)CC1`?
SR-BI HDL uptake: 72*; Vif imaging: -1; H9c2 TAG inh: 6; A1 inh: 1; SR-BI DiI-HDL act: -72

What do the screens show for `CCc1ccc(N2C(=O)NC(=O)C(Cc3ccc(OC)cc3OC)C2=O)cc1` (stereo unspecified)?
SR-BI HDL uptake: 84*; Vif imaging: -11; H9c2 TAG inh: 0; A1 inh: -1; SR-BI DiI-HDL act: -84

How did NC1(C(=O)O)CCCc2ccc(N(CCCl)CCCl)cc21 (stereo unspecified) do in these assays?
SR-BI HDL uptake: -9; Vif imaging: 22; H9c2 TAG inh: 10; SR-BI DiI-HDL act: 9

How did CC(=O)c1ccc2c(c1)C1C(Cl)C(Sc3ccccc3[N+](=O)[O-])CC1C(c1ccccc1[N+](=O)[O-])N2 (stereo unspecified) do in these assays?
SR-BI HDL uptake: 73*; Vif imaging: -18; H9c2 TAG inh: -43; A1 inh: 0; SR-BI DiI-HDL act: -73

What do the screens show for `CCCCC1(CC)COP(=O)(OCC(Cl)(Cl)Cl)OC1` (stereo unspecified)?
SR-BI HDL uptake: -3; Vif imaging: -6; H9c2 TAG inh: 0; SR-BI DiI-HDL act: 3

How did CCOC(=O)c1c(N)n(CCCOC(=O)c2ccco2)c2nc3ccccc3nc12 do in these assays?
SR-BI HDL uptake: -21; Vif imaging: -9; H9c2 TAG inh: 53*; A1 inh: -2; SR-BI DiI-HDL act: 21

Results for COCCCn1c(N)c(C(=O)OCCOC)c2nc3ccccc3nc21 ?
SR-BI HDL uptake: -31; Vif imaging: 19; H9c2 TAG inh: -17; A1 inh: 1; SR-BI DiI-HDL act: 31

Results for CC/C(CC(c1ccccc1)c1c(O)c2ccccc2oc1=O)=N\NC(N)=S (stereo unspecified) ?
SR-BI HDL uptake: 80*; Vif imaging: 0; A1 inh: 1; SR-BI DiI-HDL act: -80
